Screens deposited in PubChem BioAssay by Sanford-Burnham Center for Chemical Genomics.
SENP8 block-1 – inhibitors of human SENP8 protease. 330,000 compounds, 1.2% hits. purified SENP8, Z-RLRGG-aminoluciferin cleavage, luminescence. AID 2540. inhibition, % at 10 µM; in the data active = inhibition above about 50%
SENP7 inh – blocks the human protease SENP7. Q9BQF6. recombinant SENP7, Z-RLRGG-aminoluciferin luminescence, 40 min. inhibition, % at 5 µM. 330,000 compounds, 1.5% hits. AID 434973;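 active = inhibition above about 50% at the single test dose, limit read from the data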;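 also: plate controls were DMSO with enzyme for no effect and no enzyme buffer wells for full effect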
Target sequence (Q9BQF6 706-1050 limits assumed): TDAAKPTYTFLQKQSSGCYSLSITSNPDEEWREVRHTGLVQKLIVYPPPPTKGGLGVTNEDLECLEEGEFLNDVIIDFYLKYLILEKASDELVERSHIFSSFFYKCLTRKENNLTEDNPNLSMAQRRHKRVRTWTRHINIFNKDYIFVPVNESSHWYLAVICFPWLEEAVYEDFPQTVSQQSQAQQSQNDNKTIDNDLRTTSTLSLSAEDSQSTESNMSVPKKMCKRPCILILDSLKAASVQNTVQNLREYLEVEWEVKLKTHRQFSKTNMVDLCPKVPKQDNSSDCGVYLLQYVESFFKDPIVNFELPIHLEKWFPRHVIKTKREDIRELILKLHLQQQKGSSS
SENP1 inh – inhibitors of human SENP1 SUMO protease catalytic domain | Q9P0U3 | recombinant SENP1 catalytic domain, CyPet-SUMO1-YPet FRET cleavage | inhibition, % at 10 µM | 360,000 compounds, 0.21% hits | AID 624204;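 active = inhibition at least 30% at 10 µM, raw YFP signal under a set limit, fluorescence ratio 0.5 to 1.5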;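 also: 0% = enzyme with DMSO and 100% = no enzyme wells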
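Compound: 10 µM single point, 0.5% DMSO; Test system: hSENP1 catalytic domain, recombinant; Timing: 50 min reaction at room temperature; Technique: FRET, CFP and YFP emission; Control set: no-enzyme wells low, DMSO-plus-enzyme wells high control.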
NRP1-CendR mod – modulators of CendR peptide binding to human neuropilin-1; 360,000 compounds, 0.85% hits; FAM-RPARPAR peptide binding to NRP-1, fluorescence polarization; AID 602438; inhibition, % at 25 µM; O14786;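 active = inhibition or corrected inhibition above about 18%, plus a signal ratio from 0.5 to 1.5, limit read from the data, passing the limit was not always enough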
SENP6 block – inhibitors of human SENP6 protease. Recombinant SENP6 catalytic domain, aminoluciferin luminescence. inhibition, % at 10 µM. 330,000 compounds, 1.8% hits. AID 2599;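 active = inhibition above about 50% at the single tested dose, limit read from the data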;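 also: plate controls were DMSO wells with enzyme for no effect and DMSO wells lacking enzyme for full effect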
SENP8 block-2 – SENP8 (human) protease inhibition | Q96LD8 | recombinant SENP8, Nedd8 substrate fluorescence | inhibition, % at 20 µM | 360,000 compounds, 0.64% hits; in the data active = inhibition mostly above about 40%, no sharp cut-off; inactive = mostly below about 27%
SENP8 conf-1 – confirmation of human SENP8 protease inhibitors. inhibition, % at 12.5 µM. Recombinant SENP8, Z-RLRGG-aminoluciferin luminescence, 60 min. shares compounds with SENP7 inh. 6,200 compounds, 40% hits. AID 488912;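 active = mean inhibition across replicates above about 50%, limit read from the data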
SENP6 confirm – human SENP6 inhibition, confirmed; shares compounds with SENP7 inh; recombinant SENP6, Z-RLRGG-aminoluciferin luminescence; inhibition, % at 12.5 µM; 6,200 compounds, 58% hits
SENP7 confirm – human SENP7 inhibition, confirmed. inhibition, % at 12.5 µM. shares compounds with SENP7 inh. 6,200 compounds, 69% hits. recombinant SENP7, Z-RLRGG-aminoluciferin luminescence, 40 min
Casp3 SENP sel – selectivity test for SENP inhibitors: human caspase-3 inhibition. 6,200 compounds, 60% hits. shares compounds with SENP7 inh. purified caspase-3, Z-DEVD-aminoluciferin luminescence, 60 min. inhibition, % at 12.5 µM;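 active = mean inhibition above about 50%, limit read from the data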;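 also: plate controls were enzyme with DMSO for no effect and wells without caspase-3 for full effect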
SENP luc ctr – luminescence interference (SENP counter-screen); shares compounds with SENP7 inh; Pre-incubated SENP8/Z-RLRGG-aminoluciferin, luciferase luminescence interference; inhibition, % at 12.5 µM; 6,200 compounds, 39% hits;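 active = mean inhibition above about 50% when retested at one dose, limit read from the data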;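 also: plate controls were DMSO wells with completed reaction for no effect and substrate without enzyme for full effect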
SENP8 conf-2 – SENP8 (human) inhibition, single concentration confirmation; shares compounds with SENP8 block-2; purified SENP8, Nedd8-AMC/pro-Nedd8 cleavage fluorescence, 30 min; inhibition, % at 25 µM; 1,400 compounds, 15% hits; AID 624319; in the data active = inhibition mostly above about 39%, no sharp cut-off; inactive = mostly below about 34%
An asterisk follows results filed as active; i = inactive; . = no result shown. Compounds with a hit are over-represented: about 3.3% of the library has one in this group of screens.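 The calls were made as follows, unless noted: active = mean inhibition above about 50% in the one-dose retest (limit read from the data); inactive = the rest.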

SMILES | SENP8 block-1 | SENP7 inh | SENP1 inh | NRP1-CendR mod | SENP6 block | SENP8 block-2 | SENP8 conf-1 | SENP6 confirm | SENP7 confirm | Casp3 SENP sel | SENP luc ctr | SENP8 conf-2
O=[N+]([O-])c1ccc(C=Nc2ccc(Cl)c([N+](=O)[O-])c2)s1 | 35 | 21 | 5 | -26 | 50* | 76* | 5 | 40 | 22 | 4 | 3 | 80*
CC1CCN(C(=O)c2[nH]cnc2C(=O)Nc2ccc(Cl)cc2)CC1 | -7 | -1 | 3 | 5 | -4 | -2 | . | . | . | . | . | .
C[n+]1cccc2c(Br)ccc([O-])c21 | 93* | 87* | 8 | 26* | 95* | 117* | 11 | 40 | 17 | 6 | -1 | 69*
CCc1nc(Nc2ccccc2OC)c2oc3ccccc3c2n1 | -2 | -1 | 2 | -21 | 9 | -249 | . | . | . | . | . | .
COc1ccc(-n2nc3ccc(N)cc3n2)cc1 | . | . | -42 | -4 | . | i | . | . | . | . | . | .
COc1ccccc1-c1cn(CC[C@@H]2CC[C@H](NC(=O)C3CCC3)[C@@H](CO)O2)nn1 | . | . | -2 | -3 | . | 14 | . | . | . | . | . | .
O=C(N/N=C1\C/C(=N\NC(=O)c2ccncc2)c2ccccc21)c1ccncc1 | 64* | 37 | 22 | 18 | 85* | 98* | -16 | 42 | 9 | 37 | 8 | 95*
Brc1ccccc1/C=N/Nc1ccc2ccccc2n1 | 49 | 70* | -1 | -22 | 75* | -129 | 41 | 78* | 91* | 53* | 46 | .
CC1=NN(c2ccc(F)cc2)C(=O)C1C(c1cccc(O)c1)c1c(C)[nH]n(-c2ccc(F)cc2)c1=O (configuration not stated) | 27 | 58* | 2 | 2 | 23 | 90* | -17 | 19 | 6 | -2 | -1 | 52*
Cc1ccc(SC/C(O)=C(\C#N)c2nc3ccccc3s2)cc1 | 25 | 0 | -1 | -14 | 71* | 29 | 6 | 22 | 13 | 16 | 8 | .
COc1ccccc1CNC(=O)COC(=O)/C=C/c1ccc2ccccc2n1 | -17 | -3 | -2 | -9 | -22 | -1 | . | . | . | . | . | .
O=C(NC(=S)Nc1ccccc1[N+](=O)[O-])c1ccccc1 | -7 | -15 | 0 | 0 | -21 | 18 | . | . | . | . | . | .
COc1cccc(NC(=S)/C(=C(\[O-])c2ccc(OC(F)F)cc2)[n+]2ccccc2)c1 | 0 | 9 | -9 | -10 | 53* | 61* | 9 | 41 | 1 | 19 | 5 | 70*
CN(C)c1ccc(NC(=O)Oc2ccccc2)cc1 | 36 | 4 | 1 | -4 | 75* | 44* | 64* | 61* | 85* | 81* | 46 | 10
CN(Cc1ccccn1)C(=O)c1cc(COc2ccc(F)c(F)c2)on1 | . | . | 0 | 7 | . | 17 | . | . | . | . | . | .
